This sample holds only a part of the variants without activity.
B1: tRNA (parent)
chain: GUUCCGUUGGCGUAAUGGUAACGCGUCUCCCUCCUAAGGAGAAGACUGCGGGUUCGAGUCCCGUACGGAACG

Variants of: B1
Test: yeast fitness relative to wild type (ratio to wild type); higher = fitter; tRNA-Arg(CCU), competitive growth, 37 C, YPD
How it was run: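 Amplicons of the tRNA-Arg(CCU) gene were sequenced, 100-nucleotide paired-end, from the start population and from each end population of a pooled yeast competition. The competition, in six parallel replicates, lasted 24 hours in YPD at 37°C. Fitness relative to wild type was calculated from changes in genotype frequencies. Genotypes had to have ≥ 100 starting reads, and estimates < 0.5 were set to 0.5.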

U3A U7G A14U G25A G41C C46U U59C C61A and U3A C4G U8A C24G U53C G58A cannot be ordered by yeast fitness: at most 0.5 for the first, at most 0.5 for the second.

U3C G6C A14U A20G G25A G38A U47A C60G A70G and U3G A21C G67U cannot be ordered by yeast fitness: at most 0.5 for the first, at most 0.5 for the second.

U3A G17A C22U A45G and U3A G48C U54C C55A cannot be ordered by yeast fitness: at most 0.5 for the first, at most 0.5 for the second.

Compared with U3A C4G G68A, U3C C5A C66U is higher in yeast fitness: at most 0.5 for the first, 0.605 for the second.

U3A G10C G39C G48A and U3A U7A U32C G41A cannot be ordered by yeast fitness: at most 0.5 for the first, at most 0.5 for the second.

Compared with U3A C30U, U3C U59C A65C A69G is lower in yeast fitness: 0.822 for the first, 0.593 for the second.

Compared with U3C U16A, U3A U59G is lower in yeast fitness: 0.936 for the first, 0.81 for the second.

Going from U3A U59A to U3C C24G C31U C55A, the yeast fitness falls from 0.658 to at most 0.5.

U3A C11G G12A C22U G39A and U3C U47A U53C cannot be ordered by yeast fitness: at most 0.5 for the first, at most 0.5 for the second.

Going from U3C U13C C24U G52A G68U to U3A U19A C61U A70U, the yeast fitness rises from at most 0.5 to 0.551.

Going from U3A C30G C31U to U3A G58A, the yeast fitness rises from at most 0.5 to 1.01.

Going from U3C U19A U28A C60G to U3C G56A U59C, the yeast fitness rises from at most 0.5 to 0.768.

U3C U8A U19A U54G and U3C C34A G44C C46U G51A cannot be ordered by yeast fitness: at most 0.5 for the first, at most 0.5 for the second.

U3A C4U U8A G10A A21G U53A A65C A70G and U3A C4U G10A C33G C34G A57U cannot be ordered by yeast fitness: at most 0.5 for the first, at most 0.5 for the second.

Going from U3C G9A A15U C30A A42G to U3C C31U A36U G39C, the yeast fitness falls from 0.506 to at most 0.5.

Compared with U3C U32A C46G C62A, U3C U7G A14C C31A is higher in yeast fitness: at most 0.5 for the first, 0.788 for the second.

First: U3A U16A C22U A36C G38U G48C
Second: U3C U16C C30G C31G A37U
The yeast fitness of the first is lower: at most 0.5 for the first, 0.718 for the second.

First: U3A U16C C33G C62U
Second: U3G C24A C34A C46G
The yeast fitness of the first is lower: at most 0.5 for the first, 0.581 for the second.

U3C C29G G44C C49G A57C and U3A U7A A43C G56A cannot be ordered by yeast fitness: at most 0.5 for the first, at most 0.5 for the second.

Compared with U3C A40U C49A C62A, U3A C22U C24A C27U A43C is higher in yeast fitness: at most 0.5 for the first, 0.522 for the second.

Compared with U3C A36C, U3C G41A A65C is lower in yeast fitness: 0.566 for the first, 0.51 for the second.

U3C A20C A45C C49U and U3G C5A C34A cannot be ordered by yeast fitness: at most 0.5 for the first, at most 0.5 for the second.

First: U3A G41C G63C A65U
Second: U3C A69U
The yeast fitness of the first is lower: at most 0.5 for the first, 1.03 for the second.

First: U3G C4A A40U C66A A69C
Second: U3G C30G A70C
The yeast fitness of the first is lower: at most 0.5 for the first, 0.628 for the second.

Going from U3C G9A C62G to U3C U8C U13C, the yeast fitness falls from 0.681 to 0.548.

Compared with U3G C24A C30U, U3C A43C is higher in yeast fitness: at most 0.5 for the first, 1.04 for the second.

Compared with U3A G41C C66A, U3G A14G is higher in yeast fitness: 0.527 for the first, 0.907 for the second.

First: U3C C11A C31A G67U
Second: U3C G9A C61U
The yeast fitness of the first is lower: at most 0.5 for the first, 0.827 for the second.

U3G C5G G10A C30G C31G C49A C60U G67A and U3A C11A C33U G58C cannot be ordered by yeast fitness: at most 0.5 for the first, at most 0.5 for the second.

Compared with U3A G23C A45G, U3A C11U is higher in yeast fitness: at most 0.5 for the first, 0.808 for the second.

Compared with U3C G12A C24A A36U C61U G67U, U3C C46G is higher in yeast fitness: 0.55 for the first, 0.912 for the second.

Going from U3C C46A to U3A C33U G44A, the yeast fitness falls from 0.912 to at most 0.5.

U3A C30U U54A and U3G C4G C22U C29U G52C G63A G67U A70C cannot be ordered by yeast fitness: at most 0.5 for the first, at most 0.5 for the second.

First: U3A C62A
Second: U3A C5A G23A G68U
The yeast fitness of the first is lower: 0.727 for the first, 0.816 for the second.

First: U3A C24U C31G G44C A69U
Second: U3C A45U C49G
The yeast fitness of the first is lower: at most 0.5 for the first, 0.678 for the second.

Going from U3A G18A C49G C55G C60A C62A G68A A69U to U3C C55U A65G, the yeast fitness falls from 0.623 to 0.514.

Compared with U3A C27G U28G A36U A45U C49G, U3C G41A U53G U59A C62G is lower in yeast fitness: 0.662 for the first, at most 0.5 for the second.

Compared with U3C C5U, U3A C5U A37U is lower in yeast fitness: 0.836 for the first, at most 0.5 for the second.

First: U3A G25A G38A
Second: U3A C4G G9A C11G
The yeast fitness of the first is higher: 0.583 for the first, at most 0.5 for the second.

Going from U3A C22G to U3C A14C, the yeast fitness falls from 0.714 to 0.703.

First: U3C C30U
Second: U3C A14G C30G A43C
The yeast fitness of the first is higher: 0.879 for the first, at most 0.5 for the second.

First: U3A G12C A15C U19A C34U C49A G67A
Second: U3G C4U
The yeast fitness of the first is lower: at most 0.5 for the first, 0.915 for the second.

U3A C4U A43C G50A A70U and U3A C27G A43G cannot be ordered by yeast fitness: at most 0.5 for the first, at most 0.5 for the second.

Compared with U3C G25A A65C, U3C G23C C30A G38C is lower in yeast fitness: 0.732 for the first, at most 0.5 for the second.

Going from U3G A15C to U3A C24G A69C, the yeast fitness falls from 0.511 to at most 0.5.

Compared with U3G A20C G44C C61U, U3A A65G G68A A70U is lower in yeast fitness: 0.606 for the first, 0.556 for the second.

Going from U3G A14G C60G to U3C A36G C61U, the yeast fitness rises from at most 0.5 to 0.623.

U3C C4G G23C and U3C A21U C34A G52A C61G G63A cannot be ordered by yeast fitness: at most 0.5 for the first, at most 0.5 for the second.

U3A C27G C31U C33U A42C G58C and U3C C11A C24U A42G G63A cannot be ordered by yeast fitness: at most 0.5 for the first, at most 0.5 for the second.

U3A C4G U8A C34U and U3C C5G A40G cannot be ordered by yeast fitness: at most 0.5 for the first, at most 0.5 for the second.

First: U3A C5G G56U
Second: U3C U28C
The yeast fitness of the first is lower: at most 0.5 for the first, 1.08 for the second.

U3A C4U G48U and U3G C5G A20C C61U cannot be ordered by yeast fitness: at most 0.5 for the first, at most 0.5 for the second.

U3A G12C A21C A36C C49U A70U and U3C C4G C66G cannot be ordered by yeast fitness: at most 0.5 for the first, at most 0.5 for the second.

Going from U3C C66A to U3C C66U, the yeast fitness rises from 0.711 to 0.904.

U3G C30U G48C A65U G68C and U3C C31U A42G U54A cannot be ordered by yeast fitness: at most 0.5 for the first, at most 0.5 for the second.

Compared with U3A G23A A70G, U3A C31G is higher in yeast fitness: 0.561 for the first, 0.845 for the second.

Going from U3C C4A U16C G17A to U3C A45U U59C, the yeast fitness rises from at most 0.5 to 0.699.

Going from U3A C5A G6C A15G U16A U26G G38C U54A to U3C C62U, the yeast fitness rises from at most 0.5 to 0.904.

First: U3C C11A C31A C49G G58C
Second: U3G C11U G67A
The yeast fitness of the first is lower: at most 0.5 for the first, 0.564 for the second.

Compared with U3C C31U A57G, U3G A43G G56A is lower in yeast fitness: 0.778 for the first, 0.601 for the second.

First: U3C A15G G68C
Second: U3C A20G C24U G52A A57U C62A
The yeast fitness of the first is higher: 0.618 for the first, at most 0.5 for the second.

First: U3C A20G U47C
Second: U3A U13C G25A
The yeast fitness of the first is higher: 0.686 for the first, 0.67 for the second.

Going from U3C C5U G39C to U3C U8C, the yeast fitness rises from 0.57 to 0.906.

Compared with U3C U8A, U3C C5G G17C C29U is lower in yeast fitness: 0.639 for the first, at most 0.5 for the second.

First: U3A C5G U35A A40U C46G U53A
Second: U3C G58A
The yeast fitness of the first is lower: 0.583 for the first, 0.922 for the second.

U3C C11G A42C C49U and U3A G39C A45G G50A cannot be ordered by yeast fitness: at most 0.5 for the first, at most 0.5 for the second.

First: U3C A21C
Second: U3C A36U A69U
The yeast fitness of the first is higher: 0.831 for the first, at most 0.5 for the second.

U3A C22U G39A C66U A69C and U3C G17C C22A C24G U28C C33A cannot be ordered by yeast fitness: at most 0.5 for the first, at most 0.5 for the second.

First: U3C G17A
Second: U3A C24U C31G A37G
The yeast fitness of the first is higher: 0.831 for the first, at most 0.5 for the second.

Compared with U3C A14U A15C C31G A43U, U3A U19A C24U is higher in yeast fitness: at most 0.5 for the first, 0.74 for the second.

U3A C34A A69G and U3G A20C A43U C55A A65U A70G cannot be ordered by yeast fitness: at most 0.5 for the first, at most 0.5 for the second.

Compared with U3C A42U G63A, U3G A43U C62U is higher in yeast fitness: at most 0.5 for the first, 0.727 for the second.

U3A C5G A21U C22U G41A A43C G51C C66U G67U and U3A U47G G67A A69U cannot be ordered by yeast fitness: at most 0.5 for the first, at most 0.5 for the second.

Compared with U3C C27A, U3A C5A G6C A15G U16A U26G C60G C61U is lower in yeast fitness: 0.706 for the first, 0.514 for the second.

U3A C22U U28A A37U G51C C66U and U3A C34U A45G C49U U53A cannot be ordered by yeast fitness: at most 0.5 for the first, at most 0.5 for the second.

First: U3C G9A A69U
Second: U3C G25U U64G
The yeast fitness of the first is higher: 0.882 for the first, at most 0.5 for the second.

U3A U8C A36U U53G and U3A G6C C55G cannot be ordered by yeast fitness: at most 0.5 for the first, at most 0.5 for the second.

U3A C62U G63C and U3A G10C A57G C66U cannot be ordered by yeast fitness: at most 0.5 for the first, at most 0.5 for the second.

First: U3A C4U C33G C34G A57U
Second: U3A C4A U8C C29G A37C A69C
The yeast fitness of the first is higher: 0.63 for the first, at most 0.5 for the second.

U3C C11U U19A A43U U59A G63A and U3C C31A C49G A70C cannot be ordered by yeast fitness: at most 0.5 for the first, at most 0.5 for the second.

U3C C11G G63U and U3A C27U C60A cannot be ordered by yeast fitness: at most 0.5 for the first, at most 0.5 for the second.

U3C A57C U64A and U3C C31A C49A cannot be ordered by yeast fitness: at most 0.5 for the first, at most 0.5 for the second.

Going from U3A C4U U32C U64C to U3A C31A C55U, the yeast fitness falls from 0.877 to at most 0.5.

Work on U3G A45G U54C yielded a yeast fitness of 0.678.

— the RNAGym collection of RNA variant scans (doi:10.1126/science.aae0568)
